# ChEMBL document CHEMBL1157378, “Role for cell density in antifungal drug resistance in Candida albicans biofilms” (2007)
# Columns and labels:
# Assay type in all cases: functional
# [1] = test system: Candida albicans; assay: Antimicrobial activity against Candida albicans SC5314 at planktonic cell density of 10^3 cells/ml after 24 hrs by XTT assay; settings: SC5314, 24 h
# In short: (§1)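 Planktonic yeast grown in YNB with 50 mM glucose at room temperature with shaking, subcultured to about 2 x 10^8 cells/ml, then washed and resuspended in MOPS-buffered RPMI 1640 with L-glutamine at the stated density. 100 µl of cells was mixed with 100 µl of a twofold drug series (prepared at 1,024 to 0.0313 µg/ml) and incubated for 24 h at 37°C. Read-out was XTT with 1 µM menadione at 37°C, absorbance at 490 nm.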
# [2] = test system: Candida albicans; assay: Antimicrobial activity against Candida albicans SC5314 at planktonic cell density of 10^8 cells/ml after 24 hrs by XTT assay; settings: SC5314, 24 h; in short: as §1
# [3] = test system: Candida albicans; assay: Antimicrobial activity against Candida albicans SC5314 dissociated biofilms at cell density of 10^3 cells/ml after 24 hrs by XTT assay; settings: SC5314, 24 h
# In short: (§2)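 Polystyrene-well biofilms (48 h, 37°C) washed, then broken up in 100 µl RPMI by scraping and aspiration. Cells used undiluted (about 2 x 10^8 cells/ml equivalent) or adjusted by A600 against a hemacytometer-calibrated yeast standard curve. Drug exposure at 37°C for 48 h (caspofungin 24 h), then XTT/menadione read at 490 nm.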
# [4] = test system: Candida albicans; assay: Antimicrobial activity against Candida albicans SC5314 dissociated biofilms at cell density of 10^8 cells/ml after 24 hrs by XTT assay; settings: SC5314, 24 h
# In short: (§3)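 Biofilms grown from 1 x 10^6 cells/ml in RPMI on polystyrene 96-well plates, 48 h at 37°C in a moist chamber, then washed and scraped into 100 µl RPMI. Cells used undiluted (about 2 x 10^8 cells/ml equivalent) or diluted to a low density set against an A600 standard curve. A twofold drug series was added for 24 h at 37°C. Read-out was XTT/menadione at 490 nm.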
# [5] = test system: Candida albicans; assay: Antimicrobial activity against Candida albicans SC5314 intact biofilms after 24 hrs by XTT assay; settings: SC5314, 24 h
# In short: (§4)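 Intact biofilms formed from 1 x 10^6 cells/ml in RPMI in polystyrene microtiter wells, 48 h at 37°C in a moist chamber, then washed once and covered with 100 µl RPMI. A twofold drug series was added in the same well for 24 h at 37°C. Metabolic activity was read by XTT (0.5 g/liter, 1 µM menadione, up to 2 h) at 490 nm.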
# [6] = test system: Candida albicans; assay: Antimicrobial activity against Candida albicans GDH2346 at planktonic cell density of 10^3 cells/ml after 24 hrs by XTT assay; settings: GDH2346, 24 h; in short: as §1
# [7] = test system: Candida albicans; assay: Antimicrobial activity against Candida albicans GDH2346 at planktonic cell density of 10^8 cells/ml after 24 hrs by XTT assay; settings: GDH2346, 24 h; in short: as §1
# [8] = test system: Candida albicans; assay: Antimicrobial activity against Candida albicans GDH2346 dissociated biofilms at cell density of 10^3 cells/ml after 24 hrs by XTT assay; settings: GDH2346, 24 h; in short: as §3
# [9] = test system: Candida albicans; assay: Antimicrobial activity against Candida albicans GDH2346 dissociated biofilms at cell density of 10^8 cells/ml after 24 hrs by XTT assay; settings: GDH2346, 24 h; in short: as §3
# [10] = test system: Candida albicans; assay: Antimicrobial activity against Candida albicans GDH2346 intact biofilms after 24 hrs by XTT assay; settings: GDH2346, 24 h; in short: as §4
# [11] = test system: Candida albicans; assay: Antimicrobial activity against Candida albicans FH1 at planktonic cell density of 10^3 cells/ml after 24 hrs by XTT assay; settings: FH1, 24 h
# In short: (§5)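 YNB-grown yeast (50 mM glucose, room temperature, shaken, to ~2 x 10^8 cells/ml) washed into MOPS-buffered RPMI 1640 with L-glutamine and set to the stated density. Exposed to twofold serial drug dilutions (1,024 to 0.0313 µg/ml) at 37°C, 48 h (caspofungin 24 h), with drug-free controls. Read-out: XTT (0.5 g/liter) plus 1 µM menadione, formazan at 490 nm.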
# [12] = test system: Candida albicans; assay: Antimicrobial activity against Candida albicans FH1 at planktonic cell density of 10^8 cells/ml after 24 hrs by XTT assay; settings: FH1, 24 h; in short: as §1
# [13] = test system: Candida albicans; assay: Antimicrobial activity against Candida albicans FH1 dissociated biofilms at cell density of 10^3 cells/ml after 24 hrs by XTT assay; settings: FH1, 24 h; in short: as §2
# [14] = test system: Candida albicans; assay: Antimicrobial activity against Candida albicans FH1 dissociated biofilms at cell density of 10^8 cells/ml after 24 hrs by XTT assay; settings: FH1, 24 h; in short: as §3
# [15] = test system: Candida albicans; assay: Antimicrobial activity against Candida albicans FH1 intact biofilms after 24 hrs by XTT assay; settings: FH1, 24 h; in short: as §4
# [16] = test system: Candida albicans; assay: Antimicrobial activity against fluconazole-resistant Candida albicans FH5 at planktonic cell density of 10^3 cells/ml after 24 hrs by XTT assay; settings: FH5, 24 h; in short: as §5
# [17] = test system: Candida albicans; assay: Antimicrobial activity against fluconazole-resistant Candida albicans FH5 at planktonic cell density of 10^8 cells/ml after 24 hrs by XTT assay; settings: FH5, 24 h; in short: as §5
# [18] = test system: Candida albicans; assay: Antimicrobial activity against fluconazole-resistant Candida albicans FH5 dissociated biofilms at cell density of 10^3 cells/ml after 24 hrs by XTT assay; settings: FH5, 24 h; in short: as §2
# [19] = test system: Candida albicans; assay: Antimicrobial activity against fluconazole-resistant Candida albicans FH5 dissociated biofilms at cell density of 10^8 cells/ml after 24 hrs by XTT assay; settings: FH5, 24 h; in short: as §2
# [20] = test system: Candida albicans; assay: Antimicrobial activity against fluconazole-resistant Candida albicans FH5 intact biofilms after 24 hrs by XTT assay; settings: FH5, 24 h
# In short: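 Biofilm seeded at 1 x 10^6 cells/ml in RPMI in polystyrene microtiter wells and grown 48 h at 37°C in a moist chamber. Washed once and drug added to the same well (twofold dilutions, 1,024 to 0.0313 µg/ml) for 48 h at 37°C (caspofungin 24 h). Read-out: XTT/menadione reduction at 490 nm.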
# [21] = test system: Candida albicans; assay: Antimicrobial activity against Cdr1, Cdr2 and Mdr1 deficient Candida albicans DSY1050 at planktonic cell density of 10^3 cells/ml after 24 hrs by XTT assay; settings: DSY1050, 24 h; in short: as §1
# [22] = test system: Candida albicans; assay: Antimicrobial activity against Cdr1, Cdr2 and Mdr1 deficient Candida albicans DSY1050 at planktonic cell density of 10^8 cells/ml after 24 hrs by XTT assay; settings: DSY1050, 24 h; in short: as §1
# [23] = test system: Candida albicans; assay: Antimicrobial activity against Cdr1, Cdr2 and Mdr1 deficient Candida albicans DSY1050 dissociated biofilms at cell density of 10^3 cells/ml after 24 hrs by XTT assay; settings: DSY1050, 24 h; in short: as §3
# [24] = test system: Candida albicans; assay: Antimicrobial activity against Cdr1, Cdr2 and Mdr1 deficient Candida albicans DSY1050 dissociated biofilms at cell density of 10^8 cells/ml after 24 hrs by XTT assay; settings: DSY1050, 24 h; in short: as §3
# [25] = test system: Candida albicans; assay: Antimicrobial activity against Cdr1, Cdr2 and Mdr1 deficient Candida albicans DSY1050 intact biofilms after 24 hrs by XTT assay; settings: DSY1050, 24 h; in short: as §4
# [26] = test system: Candida albicans; assay: Antimicrobial activity against Chk1 deficient Candida albicans CHK21 at planktonic cell density of 10^3 cells/ml after 24 hrs by XTT assay; settings: CHK21, 24 h; in short: as §5
# [27] = test system: Candida albicans; assay: Antimicrobial activity against Chk1 deficient Candida albicans CHK21 at planktonic cell density of 10^8 cells/ml after 24 hrs by XTT assay; settings: CHK21, 24 h; in short: as §1
# [28] = test system: Candida albicans; assay: Antimicrobial activity against Chk1 deficient Candida albicans CHK21 dissociated biofilms at cell density of 10^3 cells/ml after 24 hrs by XTT assay; settings: CHK21, 24 h; in short: as §2
# [29] = test system: Candida albicans; assay: Antimicrobial activity against Chk1 deficient Candida albicans CHK21 dissociated biofilms at cell density of 10^8 cells/ml after 24 hrs by XTT assay; settings: CHK21, 24 h; in short: as §3
# [30] = test system: Candida albicans; assay: Antimicrobial activity against Chk1 deficient Candida albicans CHK21 intact biofilms after 24 hrs by XTT assay; settings: CHK21, 24 h; in short: as §4
smiles,measurement,setting,value
CC[C@H](C)C[C@H](C)CCCCCCCCC(=O)N[C@H]1C[C@@H](O)[C@@H](NCCN)NC(=O)[C@@H]2[C@@H](O)CCN2C(=O)[C@H]([C@H](O)CCN)NC(=O)[C@H]([C@H](O)[C@@H](O)c2ccc(O)cc2)NC(=O)[C@@H]2C[C@@H](O)CN2C(=O)[C@H]([C@@H](C)O)NC1=O [CASPOFUNGIN],MIC80,[1],0.25 µg/mL
same,MIC80,[2],> 32 µg/mL
same,MIC80,[3],0.5 µg/mL
same,MIC80,[4],> 32 µg/mL
same,MIC80,[5],> 32 µg/mL
same,MIC80,[6],0.125 µg/mL
same,MIC80,[7],> 32 µg/mL
same,MIC80,[8],0.25 µg/mL
same,MIC80,[9],> 32 µg/mL
same,MIC80,[10],> 32 µg/mL
same,MIC80,[11],0.5 µg/mL
same,MIC80,[12],> 32 µg/mL
same,MIC80,[13],0.5 µg/mL
same,MIC80,[14],> 32 µg/mL
same,MIC80,[15],> 32 µg/mL
same,MIC80,[16],0.5 µg/mL
same,MIC80,[17],> 32 µg/mL
same,MIC80,[18],0.5 µg/mL
same,MIC80,[19],> 32 µg/mL
same,MIC80,[20],> 32 µg/mL
same,MIC80,[21],0.25 µg/mL
same,MIC80,[22],> 32 µg/mL
same,MIC80,[23],0.25 µg/mL
same,MIC80,[24],> 32 µg/mL
same,MIC80,[25],> 32 µg/mL
same,MIC80,[26],0.5 µg/mL
same,MIC80,[27],> 32 µg/mL
same,MIC80,[28],0.5 µg/mL
same,MIC80,[29],> 32 µg/mL
same,MIC80,[30],> 32 µg/mL
